# B1: Osa-1-4 twister ribozyme (parent)
# chain: CCGCCUAACACUGCCAAUGCCGGUCCCAAGCCCGGAUAAAAGUGGAGGGGGCGG
# Variants of: B1
# Assay: self-cleavage, relative activity (ratio to wild type); higher = more cleavage; co-transcriptional
# Method in brief: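 A DNA template for a 54-nucleotide Oryza sativa twister ribozyme was synthesised with 97 % wild-type base and 1 % of each other base at the 48 positions downstream of the cleavage site. It was transcribed in vitro for 2 h at 37 °C, allowing co-transcriptional self-cleavage, then reverse-transcribed with a template-switching oligonucleotide, PCR-amplified and deep-sequenced. Cleavage status was scored from reads with or without upstream sequence. Relative activity is fraction cleaved normalised to wild type.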
row,Variant,self-cleavage
1,G51U U12A,0.09
2,G51U U12C,0.08
3,G51U U43A,0.13
4,G51U U43G,0.08
5,G51U U43C,0.11
6,C52U G49C,0.07
7,C52U G49A,0.21
8,C52U G49U,0.15
9,C52G G54A,0.81
10,C52G G54C,0.91
11,C52G G54U,0.97
12,C52U G19C,0.18
13,C52U G19U,0.48
14,C52U G19A,0.93
15,G50U U18A,0.89
16,G50U U18C,0.97
17,G50U U18G,0.8
18,C52G G49A,0.2
19,C52G G49U,0.13
20,C52G G49C,0.07
21,C52A C9G,0.8

row,Variant,self-cleavage
1,C52A C9A,0.55
2,C52A C9U,0.82
3,C52U G45U,0.17
4,C52U G45A,0.54
5,C52U G45C,0.07
6,C52A G54C,0.87
7,C52A G54U,0.89
8,C52A G54A,0.69
9,C52A G30U,0.04
10,C52A G30C,0.06
11,C52A G30A,0.04
12,G51C U37G,0.18
13,G51C U37C,0.14
14,G51C U37A,0.08
15,G51C G53A,0.07
16,G51C G53C,0.04
17,G51C G53U,0.06
18,G53A G54U,0.79
19,G53A G54C,0.66
20,G53A G54A,0.62
21,C52U U37C,1.07

row,Variant,self-cleavage
1,C52U U37A,0.84
2,C52U U37G,1.06
3,C52G G53C,0.24
4,C52G G53U,0.44
5,C52G G53A,0.57
6,G51A U24C,0.08
7,G51A U24G,0.02
8,G51A U24A,0.08
9,C52A U24A,0.14
10,C52A U24C,0.18
11,C52A U24G,0.04
12,G50C U18A,0.95
13,G50C U18G,0.75
14,G50C U18C,0.95
15,C52A G49A,0.21
16,C52A G49U,0.1
17,C52A G49C,0.08
18,C52G G45U,0.14
19,C52G G45C,0.1
20,C52G G45A,0.27
21,G50C U24G,0.02

row,Variant,self-cleavage
1,G50C U24C,0.11
2,G50C U24A,0.08
3,C52U G42U,0.13
4,C52U G42C,0.39
5,C52U G42A,0.91
6,C52G G34C,0.17
7,C52G G34A,0.77
8,C52G G34U,0.42
9,G50C U37C,1.05
10,G50C U37A,0.78
11,G50C U37G,1.04
12,G51A G54U,0.83
13,G51A G54A,0.85
14,G51A G54C,0.95
15,C52G G48U,0.09
16,C52G G48A,0.13
17,C52G G48C,0.1
18,G50U U37A,0.85
19,G50U U37C,1.06
20,G50U U37G,1.04
21,G51A G53A,0.64
